In ChEMBL document CHEMBL4190234, “Design, synthesis and anticancer activity of new monastrol analogues bearing 1,3,4-oxadiazole moiety” (Eur J Med Chem, 2017):

Assays:
CCRF-CEM = assay: Growth inhibition of human CCRF-CEM cells at 10 uM incubated for 48 hrs by sulforhodamine B assay relative to control; format: functional; details: read-out: GI
How it was run: (§1)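 Single-dose screen at 10 μM final: cells in RPMI 1640, 5% FBS, 2 mM L-glutamine, plated 5,000–40,000/well, preincubated 24 h at 37°C, 5% CO2; drug 48 h; adherent cells fixed with 10% TCA, suspension cells with 16% TCA; SRB stain, absorbance 515 nm; percentage growth versus untreated control, with time-zero plates.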

K562 = assay: Growth inhibition of human K562 cells at 10 uM incubated for 48 hrs by sulforhodamine B assay relative to control; format: functional; details: K562, 48 h, read-out: GI; how it was run: as §1
MOLT-4 [1] = assay: Growth inhibition of human MOLT4 cells at 10 uM incubated for 48 hrs by sulforhodamine B assay relative to control; format: functional; details: MOLT-4, 48 h, read-out: GI; how it was run: as §1
RPMI-8226 = assay: Growth inhibition of human RPMI8226 cells at 10 uM incubated for 48 hrs by sulforhodamine B assay relative to control; format: functional; details: RPMI-8226, 48 h, read-out: GI; how it was run: as §1
A549 = assay: Growth inhibition of human A549/ATCC cells at 10 uM incubated for 48 hrs by sulforhodamine B assay relative to control; format: functional; details: A549, 48 h, read-out: GI; how it was run: as §1
EKVX = assay: Growth inhibition of human EKVX cells at 10 uM incubated for 48 hrs by sulforhodamine B assay relative to control; format: functional; details: read-out: GI; how it was run: as §1
HOP-92 = assay: Growth inhibition of human HOP92 cells at 10 uM incubated for 48 hrs by sulforhodamine B assay relative to control; format: functional; details: HOP-92, 48 h, read-out: GI; how it was run: as §1
NCI-H226 = assay: Growth inhibition of human NCI-H226 cells at 10 uM incubated for 48 hrs by sulforhodamine B assay relative to control; format: functional; details: NCI-H226, 48 h, read-out: GI; how it was run: as §1
NCI-H23 = assay: Growth inhibition of human NCI-H23 cells at 10 uM incubated for 48 hrs by sulforhodamine B assay relative to control; format: functional; details: NCI-H23, 48 h, read-out: GI; how it was run: as §1
COLO 205 = assay: Growth inhibition of human COLO205 cells at 10 uM incubated for 48 hrs by sulforhodamine B assay relative to control; format: functional; details: COLO 205, 48 h, read-out: GI; how it was run: as §1
HCC 2998 = assay: Growth inhibition of human HCC2998 cells at 10 uM incubated for 48 hrs by sulforhodamine B assay relative to control; format: functional; details: HCC 2998, 48 h, read-out: GI; how it was run: as §1
HT-29 = assay: Growth inhibition of human HT-29 cells at 10 uM incubated for 48 hrs by sulforhodamine B assay relative to control; format: functional; details: HT-29, 48 h, read-out: GI; how it was run: as §1
SW-620 = assay: Growth inhibition of human SW620 cells at 10 uM incubated for 48 hrs by sulforhodamine B assay relative to control; format: functional; details: SW-620, 48 h, read-out: GI
How it was run: (§2)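 NCI single-dose screen: cells grown in RPMI 1640 with 5% FBS and 2 mM L-glutamine, plated at 5,000–40,000 cells/well and preincubated 24 h at 37 °C, 5% CO2. Compounds taken from DMSO stock and tested at final 10 µM for 48 h. Cells fixed with TCA, stained with 0.4% SRB, absorbance read at 515 nm. Percentage growth calculated against untreated controls; controls held DMSO at the same dilution.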

SF-295 = assay: Growth inhibition of human SF295 cells at 10 uM incubated for 48 hrs by sulforhodamine B assay relative to control; format: functional; details: SF-295, 48 h, read-out: GI; how it was run: as §2
SNB-19 = assay: Growth inhibition of human SNB19 cells at 10 uM incubated for 48 hrs by sulforhodamine B assay relative to control; format: functional; details: SNB-19, 48 h, read-out: GI; how it was run: as §2
U-251 = assay: Growth inhibition of human U251 cells at 10 uM incubated for 48 hrs by sulforhodamine B assay relative to control; format: functional; details: U-251, 48 h, read-out: GI; how it was run: as §2
LOX IMVI = assay: Growth inhibition of human LOXIMVI cells at 10 uM incubated for 48 hrs by sulforhodamine B assay relative to control; format: functional; details: read-out: GI; how it was run: as §1
Malme-3M = assay: Growth inhibition of human MALME-3M cells at 10 uM incubated for 48 hrs by sulforhodamine B assay relative to control; format: functional; details: read-out: GI; how it was run: as §1
MDA-MB-435 = assay: Growth inhibition of human MDA-MB-435 cells at 10 uM incubated for 48 hrs by sulforhodamine B assay relative to control; format: functional; details: MDA-MB-435, 48 h, read-out: GI; how it was run: as §1
SK-MEL-2 = assay: Growth inhibition of human SK-MEL-2 cells at 10 uM incubated for 48 hrs by sulforhodamine B assay relative to control; format: functional; details: SK-MEL-2, 48 h, read-out: GI; how it was run: as §2
SK-MEL-28 = assay: Growth inhibition of human SK-MEL-28 cells at 10 uM incubated for 48 hrs by sulforhodamine B assay relative to control; format: functional; details: SK-MEL-28, 48 h, read-out: GI; how it was run: as §2
UACC-257 = assay: Growth inhibition of human UACC257 cells at 10 uM incubated for 48 hrs by sulforhodamine B assay relative to control; format: functional; details: UACC-257, 48 h, read-out: GI; how it was run: as §2
OVCAR-5 = assay: Growth inhibition of human OVCAR5 cells at 10 uM incubated for 48 hrs by sulforhodamine B assay relative to control; format: functional; details: OVCAR-5, 48 h, read-out: GI; how it was run: as §1
OVCAR-8 = assay: Growth inhibition of human OVCAR8 cells at 10 uM incubated for 48 hrs by sulforhodamine B assay relative to control; format: functional; details: OVCAR-8, 48 h, read-out: GI; how it was run: as §1
CAKI-1 = assay: Growth inhibition of human Caki1 cells at 10 uM incubated for 48 hrs by sulforhodamine B assay relative to control; format: functional; details: CAKI-1, 48 h, read-out: GI; how it was run: as §1
TK-10 = assay: Growth inhibition of human TK10 cells at 10 uM incubated for 48 hrs by sulforhodamine B assay relative to control; format: functional; details: TK-10, 48 h, read-out: GI; how it was run: as §2
UO-31 = assay: Growth inhibition of human UO31 cells at 10 uM incubated for 48 hrs by sulforhodamine B assay relative to control; format: functional; details: UO-31, 48 h, read-out: GI; how it was run: as §2
PC-3 = assay: Growth inhibition of human PC3 cells at 10 uM incubated for 48 hrs by sulforhodamine B assay relative to control; format: functional; details: PC-3, 48 h, read-out: GI; how it was run: as §1
DU-145 = assay: Growth inhibition of human DU145 cells at 10 uM incubated for 48 hrs by sulforhodamine B assay relative to control; format: functional; details: DU-145, 48 h, read-out: GI; how it was run: as §1
Hs-578T = assay: Growth inhibition of human Hs 578T cells at 10 uM incubated for 48 hrs by sulforhodamine B assay relative to control; format: functional; details: read-out: GI; how it was run: as §1
MOLT-4 [2] = assay: Growth inhibition of human MOLT4 cells incubated for 24 hrs by MTT assay; format: functional, cell-based; details: MOLT-4, 24 h

Compound | inhibition of growth at 10 µM (CCRF-CEM) | inhibition of growth at 10 µM (K562) | inhibition of growth at 10 µM (MOLT-4 [1]) | inhibition of growth at 10 µM (RPMI-8226) | inhibition of growth at 10 µM (A549) | inhibition of growth at 10 µM (EKVX) | inhibition of growth at 10 µM (HOP-92) | inhibition of growth at 10 µM (NCI-H226) | inhibition of growth at 10 µM (NCI-H23) | inhibition of growth at 10 µM (COLO 205) | inhibition of growth at 10 µM (HCC 2998) | inhibition of growth at 10 µM (HT-29) | inhibition of growth at 10 µM (SW-620) | inhibition of growth at 10 µM (SF-295) | inhibition of growth at 10 µM (SNB-19) | inhibition of growth at 10 µM (U-251) | inhibition of growth at 10 µM (LOX IMVI) | inhibition of growth at 10 µM (Malme-3M) | inhibition of growth at 10 µM (MDA-MB-435) | inhibition of growth at 10 µM (SK-MEL-2) | also measured
CCOC(=O)C1=C(C)NC(SCc2nnc(-c3ccc(Cl)cc3)o2)=NC1c1ccc(Br)cc1 (stereo not drawn) | 56.6% | 39.3% | 91.7% | 61.6% | 37.6% | 28.7% | 42.2% | 21.1% | 24.3% | 22.4% | < 10% | 21.3% | < 10% | 26.4% | 28% | 34.3% | 25.1% | 16.9% | 34.9% | < 10% | inhibition of growth at 10 µM (SK-MEL-28): 18.7%; inhibition of growth at 10 µM (UACC-257): 27%; inhibition of growth at 10 µM (OVCAR-5): < 10%; inhibition of growth at 10 µM (OVCAR-8): 27.3%; inhibition of growth at 10 µM (CAKI-1): 32.8%; inhibition of growth at 10 µM (TK-10): 20.1%; inhibition of growth at 10 µM (UO-31): 47.6%; inhibition of growth at 10 µM (PC-3): 51.2%; inhibition of growth at 10 µM (DU-145): 15.7%; inhibition of growth at 10 µM (Hs-578T): 12.9%; IC50 (MOLT-4 [2]): 86 nM
CCOC(=O)C1=C(C)NC(SCc2nnc(-c3ccc(Cl)cc3)o2)=NC1c1cccc(Cl)c1 (stereo not drawn) | 38.2% | 27.5% | 45% | 46.4% | 29.5% | < 10% | 49% | < 10% | < 10% | 29.6% | 10.3% | 46.4% | < 10% | 25.5% | 10.4% | < 10% | 17.7% | < 10% | < 10% | 39.9% | inhibition of growth at 10 µM (SK-MEL-28): < 10%; inhibition of growth at 10 µM (UACC-257): 22.2%; inhibition of growth at 10 µM (OVCAR-5): 10.5%; inhibition of growth at 10 µM (OVCAR-8): 33.7%; inhibition of growth at 10 µM (CAKI-1): 35.1%; inhibition of growth at 10 µM (TK-10): 30.3%; inhibition of growth at 10 µM (UO-31): 35.9%; inhibition of growth at 10 µM (PC-3): 39.2%; inhibition of growth at 10 µM (DU-145): 13.5%; inhibition of growth at 10 µM (Hs-578T): < 10%; IC50 (MOLT-4 [2]): 1790 nM
CCOC(=O)C1=C(C)NC(SCc2nnc(-c3ccc(Cl)cc3)o2)=NC1c1ccc(Cl)cc1 (stereo not drawn) | 60.3% | 44.2% | 93% | 64.2% | 31% | 19.9% | 35.9% | 30.1% | 21.2% | 20.4% | 20.1% | 24.8% | 14.1% | 25.9% | 27% | 26.1% | 23.1% | 18.3% | 30.4% | < 10% | inhibition of growth at 10 µM (SK-MEL-28): 20.2%; inhibition of growth at 10 µM (UACC-257): 13.1%; inhibition of growth at 10 µM (OVCAR-5): 10.4%; inhibition of growth at 10 µM (OVCAR-8): 25.2%; inhibition of growth at 10 µM (CAKI-1): 38.4%; inhibition of growth at 10 µM (TK-10): 22.5%; inhibition of growth at 10 µM (UO-31): 51.3%; inhibition of growth at 10 µM (PC-3): 51.2%; inhibition of growth at 10 µM (DU-145): 12.8%; inhibition of growth at 10 µM (Hs-578T): 16.3%; IC50 (MOLT-4 [2]): 623 nM
